# Measurements from ChEMBL document CHEMBL4371041, “Synthesis and evaluation of thieno[3,2-d]pyrimidine derivatives as novel FMS inhibitors” (Bioorg Med Chem Lett, 2019).
# Key:
# [1] = target: Angiopoietin-1 receptor (Homo sapiens, UniProt Q02763); assay: Inhibition of recombinant human N-terminal His6-tagged Tie2 (771 to end residues) expressed in baculovirus infected Sf21 insect cells at 1 uM using Poly (Glu4-Tyr) (4:1) as substrate in presence of [gamma-33P]-ATP or [gamma-32P]-ATP relative to control
# [2] = Stability in human hepatocytes assessed as parent compound remaining measured after 60 mins; assay type: ADME, cell-based, Hepatocyte; conditions: read-out: Stability
# [3] = target: Discoidin domain-containing receptor 2 (Homo sapiens) (UniProt Q16832); assay: Inhibition of recombinant human N-terminal His6-tagged DDR2 (467 to end residues) expressed in baculovirus infected Sf21 insect cells at 1 uM using Axltide as substrate in presence of [gamma-33P]-ATP or [gamma-32P]-ATP relative to control
# [4] = target: Proto-oncogene tyrosine-protein kinase receptor Ret (Homo sapiens) (UniProt P07949); assay: Inhibition of recombinant human N-terminal GST-tagged Ret (658 to end residues) expressed in baculovirus infected Sf21 insect cells at 1 uM using IFG-1Rtide as substrate in presence of [gamma-33P]-ATP or [gamma-32P]-ATP relative to control
# [5] = target: Epidermal growth factor receptor (Homo sapiens) (UniProt P00533); assay: Inhibition of recombinant human N-terminal GST-tagged EGFR (696 to end residues) expressed in baculovirus infected Sf21 insect cells at 1 uM using Angiotensin2 peptide as substrate in presence of [gamma-33P]-ATP or [gamma-32P]-ATP relative to control
# [6] = Cmax in CD-1 mouse at 10 mg/kg, po; assay type: ADME, organism-based; set-up: dose 10 mg/kg, route oral; conditions: in vivo
# [7] = Cmax in CD-1 mouse at 3 mg/kg, iv; assay type: ADME, organism-based; set-up: dose 3 mg/kg, route intravenous; conditions: in vivo
# [8] = target: Fibroblast growth factor receptor 1 (Homo sapiens, UniProt P11362); assay: Inhibition of recombinant human N-terminal GST-tagged FGFR1 (456 to 765 residues) expressed in baculovirus infected Sf21 insect cells using IGF-IRtide (12-527) as substrate in presence of [gamma-33P]-ATP or [gamma-32P]-ATP
# Method in brief: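 Kinase panel of twenty-eight enzymes; IC50 values determined with ATP at the respective Km of each kinase.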
# [9] = target: Proto-oncogene tyrosine-protein kinase Src (Homo sapiens) (UniProt P12931); assay: Inhibition of recombinant human N-terminal His6-tagged Src (1 to 530 residues) expressed in baculovirus infected Sf21 insect cells at 1 uM in presence of [gamma-33P]-ATP or [gamma-32P]-ATP relative to control
# [10] = target: Glycogen synthase kinase-3 alpha (Homo sapiens) (UniProt P49840); assay: Inhibition of recombinant human N-terminal His6-tagged GSK3alpha (2 to end residues) expressed in baculovirus infected Sf21 insect cells at 1 uM using GSK3 substrate in presence of [gamma-33P]-ATP or [gamma-32P]-ATP relative to control
# [11] = target: Cytochrome P450 2C19 (Homo sapiens, UniProt P33261); assay: Inhibition of CYP2C19 in human liver microsomes by LC-MS/MS analysis; assay type: ADME
# Method in brief: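 Reversible CYP inhibition measured in human liver microsomes; metabolite formation quantified by LC/MS/MS.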
# [12] = Half life in CD-1 mouse at 3 mg/kg, iv; assay type: ADME, organism-based; conditions: in vivo
# [13] = system: MDA-MB-231; assay: Synergistic growth inhibition of human MDA-MB-231 cells assessed as combination index at 5 uM after 24 hrs in presence of paclitaxel by MTS assay; assay type: functional
# Method in brief: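 MDA-MB-231 human breast adenocarcinoma cells were treated with the test agent, paclitaxel, or both together, and cell growth inhibition was measured. Synergy was expressed as a combination index (CI) calculated from the growth-inhibition data.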
# [14] = target: Platelet-derived growth factor receptor alpha (Homo sapiens) (UniProt P16234); assay: Inhibition of recombinant human N-terminal His6-tagged PDGFRalpha (550 to end residues) expressed in baculovirus infected Sf21 insect cells at 1 uM using Poly (Glu4-Tyr) (4:1) as substrate in presence of [gamma-33P]-ATP or [gamma-32P]-ATP relative to control
# [15] = target: Ephrin type-B receptor 4 (Homo sapiens) (UniProt P54760); assay: Inhibition of recombinant human N-terminal His6-tagged EphB4 (561 to end residues) expressed in baculovirus infected Sf21 insect cells using poly (Glu, Tyr) (4:1) as substrate in presence of [gamma-33P]-ATP or [gamma-32P]-ATP relative to control; conditions: concentration not given here
# [16] = target: Ribosomal protein S6 kinase alpha-1 (Homo sapiens) (UniProt Q15418); assay: Inhibition of RSK1 (unknown origin) at 1 uM in presence of [gamma-33P]-ATP or [gamma-32P]-ATP relative to control
# [17] = target: Tyrosine-protein kinase JAK3 (Homo sapiens) (UniProt P52333); assay: Inhibition of recombinant human N-terminal His6-tagged JAK3 (781 to end residues) expressed in baculovirus infected Sf21 insect cells at 1 uM using JAK3tide as substrate in presence of [gamma-33P]-ATP or [gamma-32P]-ATP relative to control
# [18] = Oral bioavailability in CD-1 mouse at 10 mg/kg; assay type: ADME, organism-based; conditions: in vivo
# [19] = target: Hepatocyte growth factor receptor (Homo sapiens) (UniProt P08581); assay: Inhibition of recombinant human N-terminal His6-tagged Met (974 to end residues) expressed in baculovirus infected Sf21 insect cells at 1 uM using KKKSPGEYVNIEFG as substrate in presence of [gamma-33P]-ATP or [gamma-32P]-ATP relative to control
# [20] = system: MDA-MB-231; assay: Antiinvasive activity against human MDA-MB-231 cells after 72 hrs by luciferase reporter-based matrigel-coated transwell assay; assay type: functional, cell-based
# Method in brief: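 Invasion of luciferase-expressing MDA-MB-231 cells assessed in a system including RAW264.7 mouse macrophages, across a dose range including 1 μM; invasion read by luciferase signal relative to untreated control.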
# [21] = system: MDA-MB-231; assay: Growth inhibition of human MDA-MB-231 cells at 5 uM after 24 hrs by MTS assay relative to control; assay type: functional; conditions: MDA-MB-231, 24 h, read-out: GI
# [22] = target: Macrophage colony-stimulating factor 1 receptor (Homo sapiens, UniProt P07333); assay: […] at recombinant human N-terminal His6-tagged FMS (538 to end residues) expressed in baculovirus infected Sf21 insect cells using IGF-R1tide as substrate in presence of [gamma-33P]-ATP or [gamma-32P]-ATP
# [23] = Clearance in CD-1 mouse at 10 mg/kg, po; assay type: ADME, organism-based; conditions: in vivo
# [24] = target: Tyrosine-protein kinase FRK (Homo sapiens) (UniProt P42685); assay: Inhibition of recombinant human N-terminal His6-tagged PTK5 (218 to end residues) expressed in baculovirus infected Sf21 insect cells at 1 uM using JAK3tide as substrate in presence of [gamma-33P]-ATP or [gamma-32P]-ATP relative to control
# [25] = target: Vascular endothelial growth factor receptor 2 (Homo sapiens, UniProt P35968); assay: Inhibition of recombinant human N-terminal His6-tagged KDR (790 to end residues) expressed in baculovirus infected Sf21 insect cells at 1 uM using MBP as substrate in presence of [gamma-33P]-ATP or [gamma-32P]-ATP relative to control
# Chain of Ribosomal protein S6 kinase alpha-1 (Homo sapiens) (Q15418 whole entry): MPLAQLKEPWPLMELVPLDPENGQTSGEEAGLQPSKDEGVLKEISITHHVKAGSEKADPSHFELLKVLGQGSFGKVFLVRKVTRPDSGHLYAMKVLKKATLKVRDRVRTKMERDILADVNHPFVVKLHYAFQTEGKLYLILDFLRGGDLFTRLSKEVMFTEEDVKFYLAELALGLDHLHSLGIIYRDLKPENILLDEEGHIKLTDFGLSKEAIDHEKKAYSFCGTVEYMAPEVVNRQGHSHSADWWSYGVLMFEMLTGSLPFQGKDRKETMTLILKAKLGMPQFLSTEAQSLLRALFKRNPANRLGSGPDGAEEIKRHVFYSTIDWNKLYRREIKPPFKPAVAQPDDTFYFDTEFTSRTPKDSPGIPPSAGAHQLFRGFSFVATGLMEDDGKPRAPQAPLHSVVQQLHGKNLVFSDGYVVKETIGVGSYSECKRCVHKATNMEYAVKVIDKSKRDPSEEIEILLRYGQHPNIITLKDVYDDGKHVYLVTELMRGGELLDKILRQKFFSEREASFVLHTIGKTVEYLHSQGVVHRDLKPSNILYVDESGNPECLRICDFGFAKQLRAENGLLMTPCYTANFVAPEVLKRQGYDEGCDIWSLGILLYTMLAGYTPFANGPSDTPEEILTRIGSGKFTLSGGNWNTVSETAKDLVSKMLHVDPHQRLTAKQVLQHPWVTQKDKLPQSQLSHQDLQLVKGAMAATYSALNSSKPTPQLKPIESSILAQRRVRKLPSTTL
# Chain of Tyrosine-protein kinase JAK3 (Homo sapiens) (P52333 whole entry): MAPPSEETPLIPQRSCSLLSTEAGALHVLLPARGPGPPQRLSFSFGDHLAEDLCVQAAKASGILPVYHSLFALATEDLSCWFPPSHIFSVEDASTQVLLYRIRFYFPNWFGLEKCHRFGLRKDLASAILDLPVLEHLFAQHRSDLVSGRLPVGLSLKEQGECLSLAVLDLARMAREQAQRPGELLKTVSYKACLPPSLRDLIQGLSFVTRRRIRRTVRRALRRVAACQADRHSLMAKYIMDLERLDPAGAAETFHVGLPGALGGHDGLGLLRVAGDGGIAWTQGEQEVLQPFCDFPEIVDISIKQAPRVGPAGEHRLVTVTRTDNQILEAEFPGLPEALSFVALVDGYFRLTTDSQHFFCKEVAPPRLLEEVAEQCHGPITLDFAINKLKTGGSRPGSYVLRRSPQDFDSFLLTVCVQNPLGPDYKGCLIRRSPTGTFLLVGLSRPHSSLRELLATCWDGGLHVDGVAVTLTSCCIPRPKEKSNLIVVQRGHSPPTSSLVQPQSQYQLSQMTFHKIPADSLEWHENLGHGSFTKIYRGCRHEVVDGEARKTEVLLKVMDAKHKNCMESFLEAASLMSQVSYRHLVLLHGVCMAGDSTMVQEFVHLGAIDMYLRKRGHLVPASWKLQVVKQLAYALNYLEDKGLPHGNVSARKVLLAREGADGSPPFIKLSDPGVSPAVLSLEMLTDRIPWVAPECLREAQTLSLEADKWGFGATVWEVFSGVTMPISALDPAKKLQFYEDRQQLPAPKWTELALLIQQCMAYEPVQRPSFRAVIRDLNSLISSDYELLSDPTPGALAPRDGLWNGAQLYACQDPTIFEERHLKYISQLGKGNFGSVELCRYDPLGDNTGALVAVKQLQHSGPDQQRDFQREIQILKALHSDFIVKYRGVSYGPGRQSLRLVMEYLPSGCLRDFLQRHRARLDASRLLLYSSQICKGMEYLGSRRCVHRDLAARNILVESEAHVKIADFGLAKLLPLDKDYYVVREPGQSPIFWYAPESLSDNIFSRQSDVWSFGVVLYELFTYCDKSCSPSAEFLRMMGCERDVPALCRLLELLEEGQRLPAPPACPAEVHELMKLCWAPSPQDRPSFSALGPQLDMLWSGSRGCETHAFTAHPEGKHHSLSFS
# Chain of Hepatocyte growth factor receptor (Homo sapiens) (P08581 whole entry): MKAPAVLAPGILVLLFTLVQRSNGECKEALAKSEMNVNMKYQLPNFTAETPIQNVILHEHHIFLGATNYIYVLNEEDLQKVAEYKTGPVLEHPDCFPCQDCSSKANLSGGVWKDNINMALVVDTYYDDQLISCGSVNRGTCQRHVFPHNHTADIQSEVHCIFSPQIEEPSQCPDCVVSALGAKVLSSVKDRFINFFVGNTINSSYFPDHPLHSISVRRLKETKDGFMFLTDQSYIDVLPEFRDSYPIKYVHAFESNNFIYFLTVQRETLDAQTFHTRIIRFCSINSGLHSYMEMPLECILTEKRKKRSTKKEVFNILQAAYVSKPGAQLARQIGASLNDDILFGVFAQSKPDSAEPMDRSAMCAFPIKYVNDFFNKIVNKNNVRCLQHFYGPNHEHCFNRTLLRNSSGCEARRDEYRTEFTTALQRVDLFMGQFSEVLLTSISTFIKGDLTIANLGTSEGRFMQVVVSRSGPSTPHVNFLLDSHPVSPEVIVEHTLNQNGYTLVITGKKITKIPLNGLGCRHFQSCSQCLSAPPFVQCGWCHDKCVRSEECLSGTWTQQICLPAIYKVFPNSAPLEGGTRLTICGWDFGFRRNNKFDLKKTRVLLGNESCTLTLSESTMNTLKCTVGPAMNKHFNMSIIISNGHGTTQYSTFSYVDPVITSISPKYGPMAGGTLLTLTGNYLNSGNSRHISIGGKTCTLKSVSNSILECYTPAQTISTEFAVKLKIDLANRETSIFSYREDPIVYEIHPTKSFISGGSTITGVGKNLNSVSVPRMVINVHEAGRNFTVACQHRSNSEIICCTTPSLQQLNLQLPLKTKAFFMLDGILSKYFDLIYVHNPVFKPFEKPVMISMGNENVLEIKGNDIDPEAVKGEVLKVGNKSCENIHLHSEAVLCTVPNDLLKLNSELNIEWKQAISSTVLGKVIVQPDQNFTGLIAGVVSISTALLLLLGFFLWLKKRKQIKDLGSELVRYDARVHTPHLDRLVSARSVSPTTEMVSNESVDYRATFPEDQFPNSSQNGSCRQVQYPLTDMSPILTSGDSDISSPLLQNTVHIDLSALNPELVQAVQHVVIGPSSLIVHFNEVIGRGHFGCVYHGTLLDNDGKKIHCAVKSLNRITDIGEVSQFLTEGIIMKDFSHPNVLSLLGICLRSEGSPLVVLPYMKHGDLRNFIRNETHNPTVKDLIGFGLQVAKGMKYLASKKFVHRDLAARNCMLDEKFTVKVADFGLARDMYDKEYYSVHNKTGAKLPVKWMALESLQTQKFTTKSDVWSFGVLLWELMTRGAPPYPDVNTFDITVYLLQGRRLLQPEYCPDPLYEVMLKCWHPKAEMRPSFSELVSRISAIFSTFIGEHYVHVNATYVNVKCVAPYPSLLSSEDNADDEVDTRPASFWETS
# Chain of Ephrin type-B receptor 4 (Homo sapiens) (P54760 whole entry): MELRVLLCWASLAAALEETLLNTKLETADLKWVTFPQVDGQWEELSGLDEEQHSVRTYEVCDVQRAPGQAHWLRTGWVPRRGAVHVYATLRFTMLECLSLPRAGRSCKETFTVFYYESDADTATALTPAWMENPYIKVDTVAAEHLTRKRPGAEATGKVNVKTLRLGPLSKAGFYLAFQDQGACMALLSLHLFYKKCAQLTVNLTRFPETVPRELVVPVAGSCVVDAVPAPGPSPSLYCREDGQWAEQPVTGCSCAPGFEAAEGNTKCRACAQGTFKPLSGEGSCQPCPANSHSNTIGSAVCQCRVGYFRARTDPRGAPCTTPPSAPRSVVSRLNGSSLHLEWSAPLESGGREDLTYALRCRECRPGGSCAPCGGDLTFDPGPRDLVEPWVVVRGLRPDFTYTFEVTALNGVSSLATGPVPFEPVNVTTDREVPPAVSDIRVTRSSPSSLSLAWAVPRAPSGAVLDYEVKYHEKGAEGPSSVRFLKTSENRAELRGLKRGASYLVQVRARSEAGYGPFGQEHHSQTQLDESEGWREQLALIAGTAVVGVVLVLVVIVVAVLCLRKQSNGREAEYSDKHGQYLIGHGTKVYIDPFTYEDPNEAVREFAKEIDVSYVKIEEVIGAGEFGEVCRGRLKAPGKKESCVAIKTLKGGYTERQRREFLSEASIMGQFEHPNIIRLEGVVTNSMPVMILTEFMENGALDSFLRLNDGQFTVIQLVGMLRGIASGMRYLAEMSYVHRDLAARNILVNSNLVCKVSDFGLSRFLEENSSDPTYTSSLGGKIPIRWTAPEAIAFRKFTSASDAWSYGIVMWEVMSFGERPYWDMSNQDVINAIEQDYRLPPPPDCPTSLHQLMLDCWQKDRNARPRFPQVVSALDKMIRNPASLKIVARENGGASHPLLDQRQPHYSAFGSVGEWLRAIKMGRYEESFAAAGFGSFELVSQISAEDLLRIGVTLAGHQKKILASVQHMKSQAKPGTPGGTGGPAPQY
# Chain of Proto-oncogene tyrosine-protein kinase Src (Homo sapiens) (P12931 2-536 limits assumed): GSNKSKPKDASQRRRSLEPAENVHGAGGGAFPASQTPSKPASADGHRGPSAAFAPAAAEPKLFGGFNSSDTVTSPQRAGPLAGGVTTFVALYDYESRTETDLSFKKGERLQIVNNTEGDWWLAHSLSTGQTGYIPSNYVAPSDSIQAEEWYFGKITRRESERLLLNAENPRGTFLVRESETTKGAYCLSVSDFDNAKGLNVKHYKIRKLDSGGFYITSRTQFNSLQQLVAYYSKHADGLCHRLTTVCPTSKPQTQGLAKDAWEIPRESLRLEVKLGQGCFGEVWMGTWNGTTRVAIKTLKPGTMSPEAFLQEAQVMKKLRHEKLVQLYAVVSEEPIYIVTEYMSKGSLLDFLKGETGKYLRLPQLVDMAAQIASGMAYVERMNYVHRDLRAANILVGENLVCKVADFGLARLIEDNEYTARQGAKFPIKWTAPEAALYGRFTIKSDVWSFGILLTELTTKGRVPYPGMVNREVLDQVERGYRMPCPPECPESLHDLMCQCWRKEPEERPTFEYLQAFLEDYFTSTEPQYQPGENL
compound,measurement,setting,value
Cc1cccc(Cn2nc(C)c3c(NC(=O)c4csc5c(N)ncnc45)cccc32)n1,inhibition,[1],> 60%
same,remaining at 1 h,[2],87%
same,inhibition,[3],> 60%
same,inhibition,[4],-2%
same,inhibition,[5],-2%
same,Cmax,[6],900 ng/mL
same,Cmax,[7],2550 ng/mL
same,IC50,[8],0.145 µM
same,inhibition,[9],4%
same,inhibition,[10],-10%
same,IC50,[11],> 20 µM
same,half-life,[12],1.6 h
same,CI,[13],<0.1
same,inhibition,[14],2%
same,inhibition,[15],2%
same,inhibition,[16],14%
same,inhibition,[17],6%
same,bioavailability,[18],36%
same,inhibition,[19],-9%
same,Activity,[20],Dose-dependent effect
same,inhibition of growth at 5 µM,[21],20%
same,IC50,[22],0.002 µM
same,CL/F,[23],33.3 mL/min/kg
same,inhibition,[24],19%
same,inhibition,[25],> 60%
